# Measurements pooled from the literature.
# Effect on: microbial growth
SMILES,organism,technique,strain,time,setting,MIC
C[C@@H](O)[C@H]1C(=O)N2C(C(=O)O)=C(S[C@@H]3CN[C@H](C(=O)N(C)C)C3)[C@H](C)[C@H]12,Citrobacter freundii,broth dilution,,,clinical isolate,> 64 µg/mL
O=C(O)Cc1ccc(Oc2ccc(-c3noc(-c4ccc(O)cc4)n3)cc2)cc1,Enterococcus faecium,broth dilution,,24 h,,> 32 µg/mL
NC(=O)c1cccc(-n2c(/C=C/c3ccc(F)cc3)nc3ccccc3c2=O)c1,Enterococcus faecium,broth dilution,NCTC7171,,,> 128 µg/mL
Nc1ccc(-c2nc(-c3ccc(Oc4ccccc4)cc3)no2)cc1,Enterococcus faecium,broth dilution,,24 h,,> 32 µg/mL
CC(C)Oc1c(NC(=O)c2ccc(NC(=O)c3ccc(NC(=O)[C@H](CC(N)=O)NC(=O)c4ccc(NC(=O)c5ccc(C#N)s5)cc4)cc3)c(OC(C)C)c2O)ccc(C(=O)O)c1O,Citrobacter freundii,,DSM30039,,,0.5 µg/mL
O=[N+]([O-])c1ccc(-c2nc(-c3ccc(Oc4ccccc4)cc3)no2)cc1,Enterococcus faecium,broth dilution,,24 h,,> 32 µg/mL
O=C(O)c1cccc(-n2c(/C=C/c3ccc(F)cc3)nc3ccncc3c2=O)c1,Enterococcus faecium,broth dilution,NCTC7171,,,> 128 µg/mL
CC(C)Oc1c(NC(=O)c2ccc(NC(=O)[C@H](CC(N)=O)NC(=O)c3ccc(NC(=O)c4ccc(C#N)cc4)cc3)cc2)ccc(C(=O)Nc2ccc(C(=O)O)cc2)c1O,Citrobacter freundii,,DSM30039,,,≤ 0.03 µg/mL
O=C(O)Cc1ccccc1Oc1ccc(-c2noc(-c3ccc(O)cc3)n2)cc1,Enterococcus faecium,broth dilution,,24 h,,> 32 µg/mL
C/C(=C\c1ccc(C#N)cc1)C(=O)Nc1ccc(C(=O)N[C@@H](CC(N)=O)C(=O)Nc2ccc(C(=O)Nc3ccc(C(=O)Nc4ccc(C(=O)O)cc4)c(O)c3OC(C)C)cc2)cc1,Citrobacter freundii,,DSM30039,,,0.06 µg/mL
O=C(O)c1cccc(-n2c(/C=C/c3ccc(F)c(F)c3)nc3ccccc3c2=O)c1,Enterococcus faecium,broth dilution,NCTC7171,,,> 128 µg/mL
CC(C)Oc1c(-n2cc(-c3ccc(NC(=O)C(CC(N)=O)NC(=O)c4ccc(NC(=O)c5ccc(C#N)cc5)cc4)cc3)nn2)ccc(C(=O)Nc2ccc(C(=O)O)cc2)c1O (stereo not drawn),Citrobacter freundii,,DSM30039,,,0.5 µg/mL
CC(C)Nc1cccc(-n2c(/C=C/c3ccc(C#N)cc3)nc3ccccc3c2=O)c1,Enterococcus faecium,broth dilution,NCTC7171,,,> 128 µg/mL
O=C(O)COc1cccc(Oc2ccc(-c3noc(-c4ccc(O)cc4)n3)cc2)c1,Enterococcus faecium,broth dilution,,24 h,,> 32 µg/mL
CC(C)Oc1c(NC(=O)c2ccc(NC(=O)[C@H](CC(N)=O)NC(=O)c3ccc(NC(=O)c4ccc(C#N)cn4)cc3)cc2)ccc(C(=O)Nc2ccc(C(=O)O)cc2)c1O,Citrobacter freundii,,DSM30039,,,≤ 0.03 µg/mL
